# Bioassay records as filed in PubChem.
# STAT3 inh: STAT3 signaling inhibition; U3A cells, IL-6 STAT3-luciferase reporter, luminescence; host cell line lacks STAT1; inhibition, % at 5.5 µM; actives 0.89% (n = 190,000); AID 862;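 active = inhibition above the mean inhibition across all screened compounds plus 3 SD, cut at about 44% in these data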
# HSP90 inh: inhibitors of HSP90 luciferase refolding in rabbit reticulocyte lysate; actives 0.91% (n = 290,000); AID 1789; luciferase refolding luminescence, 3 h; inhibition, % at 5.6 µM;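 active = inhibition above the screen-wide mean plus 3 SD, computed separately per campaign, cut at about 16% in these data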;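 note: inhibitors lower the luminescence because luciferase stays unfolded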
# FLuc act counter: affects firefly luciferase, flagging false hits in luciferase stimulation screens. P08659. ATPlite luciferase biochemical, luminescence, 10 min; 0 = ATP-free wells, 1 = DMSO control. activation factor at 10 µM. 200,000 tested, under 10 active;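 active = luciferase activation factor, scaled between plate controls, of at least 2 with compound at 10 µM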
# Target sequence (P08659 whole entry, looked up): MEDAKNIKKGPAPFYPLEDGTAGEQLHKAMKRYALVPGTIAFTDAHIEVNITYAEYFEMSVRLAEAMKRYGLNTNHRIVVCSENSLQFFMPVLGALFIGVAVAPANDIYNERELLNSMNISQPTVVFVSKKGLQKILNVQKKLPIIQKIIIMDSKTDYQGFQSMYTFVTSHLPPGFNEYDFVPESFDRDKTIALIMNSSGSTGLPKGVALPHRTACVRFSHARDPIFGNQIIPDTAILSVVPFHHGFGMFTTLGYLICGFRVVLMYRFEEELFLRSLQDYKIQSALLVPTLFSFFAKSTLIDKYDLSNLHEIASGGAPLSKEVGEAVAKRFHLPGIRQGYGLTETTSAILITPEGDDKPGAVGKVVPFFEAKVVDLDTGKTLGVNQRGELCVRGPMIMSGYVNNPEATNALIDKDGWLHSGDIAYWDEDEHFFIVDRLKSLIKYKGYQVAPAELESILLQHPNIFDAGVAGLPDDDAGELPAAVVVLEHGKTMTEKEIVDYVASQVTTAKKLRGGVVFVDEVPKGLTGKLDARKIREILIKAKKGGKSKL
#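 Material: luciferase plus luciferin reagent, cell-free. Medium: PBS buffer for ATP. Also added: ATP substrate, dispensed from a 10.24 µM working solution in PBS. Doses: test compounds dosed from 2 mM stocks in 100% DMSO. Incubation: 10 min post-reagent at room temperature. Technique: light output (luminescence). Read-out basis: luminescence gain marking luciferase activators.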
# TRAIL sens C8: caspase-8 TRAIL sensitization; actives 1% (n = 360,000); NB7+C8 cells + TRAIL, ATPlite viability luminescence; AID 624354; inhibition (viability loss, TRAIL sensitization), % at 10 µM;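 active = compounds causing at least 50% loss of cell viability in the single-dose screen, relative to plate controls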
# FLuc inh counter: Photinus pyralis luciferase inhibition counter-screen. actives 1.5% (n = 200,000). ATPLite firefly luciferase biochemical luminescence, 10 min. inhibition, % at 10 µM. P08659;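 active = inhibition above about 50% when tested at 10 µM, limit read from the data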
# PPC-1+TRAIL kill: compounds killing PPC-1 cancer cells with TRAIL present (potentiator screen, no TRAIL-free arm); cell killing (% activity), % at 4 µM or 5 µM; PPC-1 cells + TRAIL, ATPLite viability luminescence; actives 0.41% (n = 220,000);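 active = cell killing above 50% in the first pass at 4 µM, then a duplicate retest at 5 µM averaging 50% or more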
# HSP90 inh confirm: HSP90 inhibition, confirmation assay; shares compounds with HSP90 inh; inhibition, % at 5.9 µM; AID 1846; rabbit reticulocyte lysate, luciferase refolding luminescence, 3 h; actives 64% (n = 2,300); in the data active = inhibition above about 18%
# FLuc counter: blocks native firefly luciferase in HSP90 counter-screen; AID 1847; purified native firefly luciferase, luminescence; shares compounds with HSP90 inh; inhibition, % at 5.9 µM; actives 48% (n = 2,300);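 active = inhibition above the mean inhibition of all tested sample wells plus 3 SD, cut at about 10% in these data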
# Numbers stand for hits; n = inactive; x = not tested or not shown. The list is not random: actives were taken first. Their share in the collection is about 2.2%.
SMILES,STAT3 inh,HSP90 inh,FLuc act counter,TRAIL sens C8,FLuc inh counter,PPC-1+TRAIL kill,HSP90 inh confirm,FLuc counter
Cc1nc(NC(=O)c2ccccc2)sc1-c1csc(NCc2ccccc2)n1,n,60,n,n,n,n,24,n
Cc1cc2ncn(-c3ncccc3[N+](=O)[O-])c2cc1C,x,n,x,n,x,x,x,x
c1ccc(OCc2nc3ccccc3s2)cc1,n,17.1,n,n,n,n,24.7,n
O=C(NCCCN1CCOCC1)c1ccc(Cl)cc1Cl,x,n,x,n,x,x,x,x
O=C(CC1CCCCC1)Nc1ccc(-c2ccc3nncn3n2)cc1,n,n,n,n,n,n,x,x
CCN=c1scc(-c2ccc(F)cc2)n1/N=C/c1ccccn1,n,n,n,n,n,n,x,x
CCC(=O)Nc1nc(C)c(-c2csc(Nc3ccccn3)n2)s1,n,n,n,n,n,n,x,x
O=C(O)c1cccnc1Sc1ccc(Br)cc1,x,n,x,n,x,x,x,x
O=C(NCCc1ccccc1)c1ccc2c(c1)OCCO2,x,85,x,83,x,x,97,89
O=C(O)c1cc(N/N=C/c2ccc3c(c2)OCCO3)ccc1Cl,n,39.3,n,n,56.1,n,87.3,81.7
O=C(O)c1ccc(/C=N/Nc2ccc(F)cc2F)cc1,n,46.2,n,n,n,n,77.9,57.8
Cc1ccc(-c2onc3ccc(C(=O)O)cc23)cc1,x,72,x,n,x,x,61,57
COC(=O)c1ccc(N=Nc2c(C)[nH]n(-c3ccccc3)c2=O)cc1,x,25.9,x,n,x,x,30.1,n
Cc1cccc(C)c1NC(=O)/C(C#N)=C/c1ccc(-c2ccc(C(=O)O)cc2)o1,x,33.9,x,n,x,x,35.9,n
O=C(NCCc1ccccc1)c1ccc2c(c1)OCCCO2,x,95,x,92,x,x,95,90
CN(C(=O)CSc1nnc(-c2ccccc2)o1)c1c(N)n(Cc2ccccc2)c(=O)[nH]c1=O,n,18.8,n,n,n,n,n,n
Nc1ccc2oc(-c3cccc4ccccc34)nc2c1,n,n,n,n,n,n,x,x
Cn1c2ccccc2c(=O)c2ccc(C#Cc3ccc(N)cc3)cc21,x,24,x,n,x,x,31,n
O=C(Nc1ccc(C(=O)NCCCN2CCN(c3ccc(F)cc3)CC2)cc1)C1=CSCCO1,x,30,x,n,x,x,n,n
Cc1cc(Nc2ccccc2)n(-c2ccccc2)n1,n,n,n,n,n,n,x,x
CCCCC[C@H](C)N1C[C@H](COCc2ccccc2)Oc2cc(N3CC[C@H](O)C3)ccc2S1(=O)=O,x,x,x,n,x,x,x,x
C=CCn1c2ccccc2c(=O)c2cc(C#CC3(O)CCCCC3)ccc21,x,19,x,81,x,x,27,n
CN(C)CCCn1c(N)c(C#N)c2nc3ccccc3nc21,x,46.8,x,n,x,n,n,n
CCN(CC)c1ccc(NC(=O)COC(=O)c2ccc3ccccc3n2)cc1,n,n,n,n,n,n,x,x
O=C(Nc1ccc2nc(-c3cccnc3)[nH]c2c1)c1ccccc1F,n,n,n,n,n,n,x,x
SMILES,STAT3 inh,HSP90 inh,FLuc act counter,TRAIL sens C8,FLuc inh counter,PPC-1+TRAIL kill,HSP90 inh confirm,FLuc counter
CCCCNC(=O)C1(C)CCCCCN1Cc1cc2ccccc2o1 (stereo unspecified),x,x,x,n,x,x,x,x
Cc1ccc(-c2noc(CCC(=O)NCc3ccco3)n2)cc1,n,24,n,n,n,n,n,n
CS(=O)(=O)c1cnc2c(S(=O)(=O)c3ccccc3)cnn2c1N,n,n,n,n,n,n,x,x
C/C(=N\Nc1nncc2ccccc12)c1ccc(O)cc1,x,20,x,60,x,x,32,12
CC1=C(C(=O)NCc2ccc3c(c2)OCO3)C2(CCC(C)CC2)OC1=O (stereo unspecified),n,57.5,n,n,n,n,n,n
O=C(N/N=C/c1ccncc1)c1ccccn1,x,n,x,n,x,x,x,x
CN(C)C1=NC(=O)/C(=C\c2ccccc2)S1,n,38,n,n,n,n,n,n
COc1ccc(NC(=O)c2cc(C3CCCCN3C(=O)c3ccc(Cl)cc3)on2)c(C)c1 (stereo unspecified),x,x,x,n,x,x,x,x
Cc1nc(NC(=O)c2ccccc2)sc1-c1csc(N)n1,n,61,n,n,n,n,n,n
Cn1cnnc1SCC(=O)Nc1sc2c(c1C(N)=O)CCC2,n,22,n,n,n,n,n,n
COc1ccc(S(=O)(=O)N(C)C[C@H]2Oc3ccc(NC(=O)NC4CCCCC4)cc3C(=O)N([C@H](C)CO)C[C@@H]2C)cc1,x,x,x,n,x,x,x,x
CC(=O)Nc1ccc(N/C=C/C(=O)c2ccc(C)o2)cc1,n,n,n,n,n,n,x,x
N#CC1=C(N)Oc2n[nH]c(-c3ccncc3)c2C1c1ccsc1 (stereo unspecified),n,17,n,n,n,n,n,n
COc1cccc(C(=O)O/N=C(\N)c2ccccn2)c1OC,x,53.0,x,n,x,x,64.1,71.8
Cc1c(/C=N/Nc2ccc(C(=O)O)cc2)c2ccccc2n1C,x,42,x,n,x,n,38,26
CC(C)(C)c1ccc(/C=N/Nc2ccc(C(=O)O)cc2)cc1,88.1,58.4,n,n,n,n,85.7,82.8
COC(=O)[C@]12CCCCC=C1N(Cc1ccc3c(c1)OCO3)C(=O)[C@H](CC(=O)NCC1CCCCC1)C2,x,x,x,n,x,x,x,x
O=C(CN1C(=O)S/C(=C\c2ccccc2)C1=O)NNC(=O)c1ccccc1O,n,n,n,n,n,n,x,x
CC(C)S(=O)(=O)C1=NSC2=NC(=O)/C(=C\c3ccc(-c4cccc(C(=O)O)c4)o3)C(=N)N21,n,26.6,n,n,n,n,n,n
O=C(/C=C/c1ccccc1)c1ccc2c(c1)OCCCCO2,n,33,n,n,88,n,33,29
O=C(O)c1cccc(NS(=O)(=O)c2ccc3c(c2)C(=O)c2ccccc2C3=O)c1,x,22,x,n,x,n,n,n
CC1=NN(c2ccccc2)C(=O)/C1=C\C=C\c1ccccc1,x,n,x,n,x,n,x,x
CCC1CCCCN1C(=O)CCCOc1ccccc1 (stereo unspecified),n,37,n,n,n,n,39,24
CCOC(=O)c1ccc(-c2c(-c3ccc4c(c3)OCO4)noc2C)cc1F,x,17,x,n,x,x,n,n
Cc1ccc(-c2[nH]ncc2/C=N/n2c(COc3ccccc3)nc3ccccc3c2=O)cc1,n,n,n,n,n,n,x,x
O=C(O)c1ccc(N/N=C/c2c(F)cccc2Cl)cc1,x,80,x,n,x,x,82,76
